High-throughput results: PubChem BioAssay, several laboratories
NR1D1 modulator – Rev-erb alpha (human) modulation | activity, % at 10 µM | P20393 | Rev-erbα–FITC-DNA binding, fluorescence polarization, 90 min | AID 1259318 | 370,000 compounds, 0.79% hits;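 active = activity above about 14%, limit read from the data; passing the limit was not always enough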
HNF4A DNA FP – change in binding of human HNF4 alpha to DNA. P41235. HNF4a-FITC DNA binding, fluorescence polarization, 1 h. activity change, % at 10 µM. 360,000 compounds, 0.3% hits. AID 1224865; in the data active = activity change above about 30%, passing the limit was not always enough
CSN inh – CSN deneddylation inhibition; 360,000 compounds, 0.38% hits; Q92905; Purified CSN, SCF-Nedd8-OG deneddylation, fluorescence polarization; inhibition, % at 12.5 µM;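 active = pattern-corrected inhibition above about 35%, with an unprinted fluorescence ratio check between 0.5 and 1.5, limit read from the data, passing the limit was not always enough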
Target sequence (Q92905 whole entry, looked up, one chain of several): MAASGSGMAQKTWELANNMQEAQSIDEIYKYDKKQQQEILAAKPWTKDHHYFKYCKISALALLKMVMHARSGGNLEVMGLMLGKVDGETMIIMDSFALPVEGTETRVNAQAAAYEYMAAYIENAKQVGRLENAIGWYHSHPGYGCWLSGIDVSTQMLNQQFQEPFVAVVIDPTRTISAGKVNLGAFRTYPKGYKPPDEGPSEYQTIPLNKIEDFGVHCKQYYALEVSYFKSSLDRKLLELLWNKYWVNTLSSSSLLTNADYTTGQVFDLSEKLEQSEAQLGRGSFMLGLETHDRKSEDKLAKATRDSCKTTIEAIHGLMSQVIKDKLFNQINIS
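Material: human Csn5 produced in HEK293T cells; Input: enzyme 0.24 nM; Reagent: SCFSkp2-Nedd8OG substrate at 10 nM final; Dosing: 12.5 µM compound; Incubation: 90 min reaction at room temperature; Detection: fluorescence polarization of the substrate; Evaluation: % inhibition of substrate cleavage by Csn5; Control set: substrate-only high control, full reaction low control.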
TPT1 inhibitor – C. albicans TPT1 enzyme inhibition; recombinant caTPT1, FP RNA substrate dephosphorylation; inhibition, % at 5 µM; 300,000 compounds, 0.81% hits;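 active = inhibition above the mean of all tested compounds plus 3 SD, set per screening campaign, cut at about 24% in these data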
caTPT1 confirm – TPT1 (C. albicans) inhibition, confirmation; recombinant caTPT1, fluorescence polarization, RNase T1 coupled; 2,400 compounds, 74% hits; shares compounds with TPT1 inhibitor; inhibition, % at 5 µM; AID 2149;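 active = inhibition above the primary screen limit, the mean inhibition of all tested compounds plus 3 SD, cut at about 25% in these data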
RNase T1 counter – blocks Aspergillus oryzae RNase T1, a TPT1 counter-screen. shares compounds with TPT1 inhibitor. RNase T1 cleavage, fluorescence polarization, 1536-well. inhibition, % at 5 µM. 2,400 compounds, 83% hits;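 active = inhibition above the solvent-only control well mean plus 3 SD, limit set per screening run, cut at about 23% in these data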;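 also: inhibitors block cleavage so intact labeled substrate keeps polarization high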
Target sequence (P00651 whole entry, looked up): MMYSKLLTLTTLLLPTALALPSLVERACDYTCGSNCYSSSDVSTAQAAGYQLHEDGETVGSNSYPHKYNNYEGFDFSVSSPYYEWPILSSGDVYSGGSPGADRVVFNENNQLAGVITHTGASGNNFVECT
Large screens that a line does not name were inactive (follow-up assays come after a bar, where shown). Shown are actives, neighbours in structure and some others; about 1.7% of the full set was active somewhere.

C/C(=N\Nc1ccc([N+](=O)[O-])cc1)c1ccc(N2CCOCC2)cc1	TPT1 inhibitor 31 | caTPT1 confirm 46 | RNase T1 counter 53
Cc1ccc(N2C(=O)C3C(C(=O)c4ccccc4)=NN(c4ccccc4)C3C2=O)cc1 (centres undefined)	TPT1 inhibitor 29.1 | caTPT1 confirm 37.0 | RNase T1 counter 50.9
COc1ccc(N/C(C)=C/C(=O)c2ccccc2)cc1	none
O=C(CCCN1C(=O)/C(=C/c2cccs2)SC1=S)Nc1cccc(C(=O)O)c1	none
CC(C)(C)S(=O)N1C[C@@H]2CC(=O)C=C2[C@H]1CCO (some centres undefined)	none (no result: HNF4A DNA FP, CSN inh, TPT1 inhibitor)
CCN(CC)c1cccc(OCC(=O)N(C)CCC#N)c1	TPT1 inhibitor 43 | caTPT1 confirm 41 | RNase T1 counter 51
CCN1CCc2c(sc(NC(=O)c3ccc(S(=O)(=O)N4CCCC4)cc3)c2C(=O)NC)C1	none
COc1ccc(-n2cc3c(-c4cccc(Br)c4)nnc(C)c3n2)cc1	none
CC(=Nc1ccc(Br)cc1)c1sc2ccccc2c1O	TPT1 inhibitor 78.2 | caTPT1 confirm 87.8 | RNase T1 counter 95.2
CCN1C(=O)/C(=C/C=C2/CCCN2C)OC1=S	HNF4A DNA FP 88.3, TPT1 inhibitor 78.1 | caTPT1 confirm 105.7 | RNase T1 counter 115.8
COc1nc(N)c(S(=O)(=O)c2ccccc2)cc1C#N	TPT1 inhibitor 30 | caTPT1 confirm 30 | RNase T1 counter 41
O=c1nc(/C=C/c2cccn2-c2ccc([N+](=O)[O-])cc2)cc(C(F)(F)F)[nH]1	TPT1 inhibitor 83.7 | caTPT1 confirm 46.9 | RNase T1 counter 66.0
C=CCNc1nc(N)c([N+](=O)[O-])c(Nc2cccc(Cl)c2)n1	TPT1 inhibitor 36 | caTPT1 confirm inactive | RNase T1 counter inactive
COC(=O)c1sc(NC(=S)NC(=O)c2cccc(C)c2)nc1C	none
CCCCNC(=O)NS(=O)(=O)c1ccc(NC(=O)CSc2nnc(-c3ccc(Cl)cc3)n2N)cc1	none (no result: HNF4A DNA FP, CSN inh, TPT1 inhibitor)
O=C(N/N=C/c1ccc2c(c1)OCO2)c1cc2ccccc2o1	none
CCCCNc1ccc2c(c1)OC[C@H](CC(C)C)NS2(=O)=O	none (no result: HNF4A DNA FP, CSN inh, TPT1 inhibitor)
CC(C)C[C@H]1COc2cccc(N3CCOCC3)c2S(=O)(=O)N1	none (no result: HNF4A DNA FP, CSN inh, TPT1 inhibitor)
COc1cc(SC)ccc1C(=O)Nc1ccc(C)cc1	none
Cn1sc(NC(=O)c2ccc(Cl)cc2)nc1=O	none
COc1cc(/C=C2/C(=O)NN(c3cccc(Cl)c3)C2=O)cc(OC)c1O	TPT1 inhibitor 124 | caTPT1 confirm 151 | RNase T1 counter 150
C[C@@H]1COc2cc(N3CCOCC3)ccc2S(=O)(=O)N1	none (no result: HNF4A DNA FP, CSN inh, TPT1 inhibitor)
CC(=O)N1CCc2cc(S(=O)(=O)NCCC(=O)NCc3ccccc3)ccc21	none (no result: HNF4A DNA FP, CSN inh, TPT1 inhibitor)
CC(C)(C)CC(=O)Nc1nn[nH]n1	TPT1 inhibitor 27 | caTPT1 confirm inactive | RNase T1 counter inactive
Cc1cccc(N=C2NC(=O)/C(=C/c3cccn3C)S2)c1C	TPT1 inhibitor 25.4 | caTPT1 confirm 37.1 | RNase T1 counter 49.1
C=CCN(CC#Cc1ccccn1)Cc1ccc(OC)cc1OC	none (no result: HNF4A DNA FP, CSN inh, TPT1 inhibitor)
CN1CCc2nc(NC(=O)c3cccc(S(=O)(=O)N4CCc5ccccc54)c3)sc2C1	HNF4A DNA FP 49.8, CSN inh 41.1, TPT1 inhibitor 49.5 | caTPT1 confirm inactive | RNase T1 counter 29.1
O=C(C[n+]1cc(Br)cc2ccccc21)c1ccc(Br)cc1	TPT1 inhibitor 26.6 | caTPT1 confirm 35.9 | RNase T1 counter 48.0
CN1CCc2c(sc(NC(=O)c3ccc(S(=O)(=O)N4CCc5ccccc54)cc3)c2C(N)=O)C1	TPT1 inhibitor 33.8 (no result: HNF4A DNA FP, CSN inh) | caTPT1 confirm 50.6 | RNase T1 counter 63.3
CCc1cc2c(SCc3nc4sc(C(C)=O)c(C)c4c(=O)[nH]3)ncnc2s1	TPT1 inhibitor 37.1 | caTPT1 confirm 33.5 | RNase T1 counter 49.5
CC(O)CCC(=O)NNC1=CC(=O)CC(C)(C)C1 (centres undefined)	none (no result: NR1D1 modulator, HNF4A DNA FP, CSN inh)
Cc1cc(O)c(C(=O)/C=C/c2ccc(Cl)cc2)c(=O)o1	TPT1 inhibitor 35.7 | caTPT1 confirm inactive | RNase T1 counter inactive
O=[N+]([O-])c1ccc(N/N=C/c2ccccc2)c(F)c1	TPT1 inhibitor 27 | caTPT1 confirm 44 | RNase T1 counter 54
CC(C)(C)c1cnnn1-c1ccc(/C=N/Nc2ccc([N+](=O)[O-])cc2)cc1	TPT1 inhibitor 26 | caTPT1 confirm 40 | RNase T1 counter 53
